Results from ChEMBL document CHEMBL4219038, “1-Thiazol-2-yl-N-3-methyl-1H-pyrozole-5-carboxylic acid derivatives as antitumor agents” (Bioorg Med Chem Lett, 2017).

Legend:
BJAB = experiment: Antiproliferative activity against human BJAB cells after 4 days; format: functional, cell-based; conditions: Homo sapiens, BJAB, 96 h; read-out: EC50
Jurkat = experiment: Antiproliferative activity against human Jurkat cells; format: functional, cell-based
HCT-116 = experiment: Antiproliferative activity against human HCT116 cells; format: functional, cell-based
A2780 = experiment: Antiproliferative activity against human A2780 cells; format: functional, cell-based
NCI-H460 = experiment: Antiproliferative activity against human NCI-H460 cells; format: functional, cell-based
MCF7 = experiment: Antiproliferative activity against human MCF7 cells; format: functional, cell-based
[1] = Kinetic solubility of the compound in PBS buffer at pH 7.4 in presence of 10% FBS; format: physicochemical; conditions: PBS buffer with 10% FBS, read-out: Kinetic_solubility
[2] = Protein binding in human plasma; format: ADME, cell-free; conditions: read-out: PPB (converted)
[3] = Protein binding in mouse plasma; format: ADME, cell-free; conditions: read-out: PPB (converted)
[4] = Tmax in po dosed mouse; format: ADME, organism-based; conditions: in vivo
[5] = Volume of distribution at steady state in iv dosed mouse; format: ADME, organism-based; conditions: in vivo, read-out: Vdss
[6] = Cmax in mouse at 2.5 mg/kg; format: ADME, organism-based; parameters: dose 2.5 mg/kg; conditions: in vivo
[7] = Cmax in mouse at 50 mg/kg; format: ADME, organism-based; parameters: dose 50 mg/kg; conditions: in vivo
[8] = AUC (0 to infinity) in mouse at 50 mg/kg; format: ADME, organism-based; parameters: dose 50 mg/kg, time infinity; conditions: in vivo
[9] = MRT in mouse at 2.5 mg/kg, po; format: ADME, organism-based; conditions: in vivo
Mus musculus [10] = experiment: Ratio of Cmax in mouse at 2.5 mg/kg, po to Cmax in mouse at 50 mg/kg, po; format: ADME, organism-based; conditions: in vivo
Mus musculus [11] = experiment: Ratio of AUC (0 to infinity) in mouse at 2.5 mg/kg, po to Cmax in mouse at 50 mg/kg, po; format: ADME, organism-based; conditions: in vivo
Mus musculus [12] = experiment: Ratio of AUC (0 to infinity) in mouse at 2.5 mg/kg, po to Cmax in mouse at 100 mg/kg, po; format: ADME, organism-based; conditions: in vivo
Mus musculus [13] = experiment: Toxicity in J:Nu mouse assessed as induction of changes in critical clinical parameters at 30 mg/kg, po qd for 7 days followed by 90 mg/kg, po qd for 5 days from day 8 to 13; format: organism-based; conditions: in vivo
Procedure, shortened: (§1)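 In J:Nu female mice (N = 4 per group), dosing was oral once daily at 30 or 60 mg/kg in 5% NMP/10% PEG-400/15% Solutol/70% D5W for 7 days. Doses were then raised to 90 or 120 mg/kg respectively on days 8–13. Clinical signs and body weights were recorded daily. Gross pathology, with spleen and liver weights, was done 48 h after the last dose.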

Mus musculus [14] = experiment: Toxicity in J:Nu mouse assessed as changes in organ weight at 30 mg/kg, po qd for 7 days followed by 90 mg/kg, po qd for 5 days from day 8 to 13 measured 48 hrs after post last dose by pathology analysis; format: organism-based; conditions: in vivo; procedure, shortened: as §1
Mus musculus [15] = experiment: Toxicity in J:Nu mouse assessed as organ damage at 30 mg/kg, po qd for 7 days followed by 90 mg/kg, po qd for 5 days from day 8 to 13 measured 48 hrs after post last dose by pathology analysis; format: organism-based; conditions: in vivo; procedure, shortened: as §1
Mus musculus [16] = experiment: Toxicity in J:Nu mouse assessed as organ damage at 60 mg/kg, po qd for 7 days followed by 120 mg/kg, po qd for 5 days from day 8 to 13 measured 48 hrs after post last dose by pathology analysis; format: organism-based; conditions: in vivo; procedure, shortened: as §1
[17] = Plasma concentration (7 hrs) in J:Nu mouse at 30 mg/kg, po qd for 7 days measured on day 1; format: ADME, organism-based
Procedure, shortened: (§2)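 J:Nu female mice, N = 4 per group, dosed orally once daily at 10, 30 or 60 mg/kg in 5% NMP, 10% PEG-400, 15% Solutol, 70% D5W. Blood was sampled every other day, alternating Cmax and predose draws. Plasma concentration was taken 7 h after dosing.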

[18] = Plasma concentration (7 hrs) in J:Nu mouse at 60 mg/kg, po qd for 7 days measured on day 1; format: ADME, organism-based; procedure, shortened: as §2
[19] = Plasma concentration (7 hrs) in J:Nu mouse at 30 mg/kg, po qd for 7 days measured on day 5; format: ADME, organism-based; procedure, shortened: as §2
[20] = Dose normalized Cmax in J:Nu mouse plasma at 10 mg/kg, po qd for 7 days; format: ADME, organism-based; conditions: in vivo, 168 h
Procedure, shortened: (§3)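 J:Nu female mice, N = 4 per group, dosed orally once daily at 10, 30 or 60 mpk in 5% NMP, 10% PEG-400, 15% Solutol, 70% D5W. The 30 and 60 mpk groups were raised to 90 and 120 mpk from day 8 to 13.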

[21] = Dose normalized Cmax in J:Nu mouse plasma at 30 mg/kg, po qd for 7 days followed by 90 mg/kg, po qd for 5 days from day 8 to 13; format: ADME, organism-based; conditions: in vivo; procedure, shortened: as §3
[22] = AUC (0 to infinity) in J:Nu mouse plasma at 10 mg/kg, po qd for 7 days; format: ADME, organism-based; parameters: dose 10 mg/kg, route oral, time infinity; procedure, shortened: as §3
[23] = Dose normalized AUC (0 to infinity) in J:Nu mouse plasma at 10 mg/kg, po qd for 7 days; format: ADME, organism-based; conditions: in vivo, 168 h; procedure, shortened: as §3

Which EC50 (BJAB) does the source give for Cc1nn(-c2nc(-c3ccc(Cl)c(Cl)c3)c(SC(C)C)s2)c(C(=O)O)c1-c1cc(Cl)cc(Cl)c1 here?
Its EC50 is 554 nM.

And the IC50 (Jurkat)?
The IC50 was 500 nM.

And the IC50 (HCT-116)?
The IC50 was 600 nM.

What about the IC50 (A2780) of the same compound?
Its IC50 is 290 nM.

What about the IC50 (NCI-H460) of the same compound?
Its IC50 is 330 nM.

What about the IC50 (MCF7) of the same compound?
Its IC50 is 260 nM.

What about the solubility kinetic [1] of the same compound?
The solubility kinetic was over 200 µM.

And the fraction unbound [2]?
The fraction unbound was 0.027.

What about the fraction unbound [3] of the same compound?
The fraction unbound was 0.008.

And the Tmax [4]?
The Tmax was 5 h.

And the Vd [5]?
The Vd was 0.444 L/kg.

What about the Cmax [6] of the same compound?
The Cmax was 1.32 µg/mL.

And the Cmax [7]?
Its Cmax is 138 µg/mL.

What about the AUC(0-inf) [8] of the same compound?
Its AUC(0-inf) is 2250 µg·h/mL.

And the MRT [9]?
The MRT was 15.1 h.

What about the Ratio (Mus musculus [10]) of the same compound?
The Ratio was 8.8.

What about the Ratio (Mus musculus [11]) of the same compound?
Its Ratio is 8.7.

And the Ratio (Mus musculus [12])?
Its Ratio is 1.4.

And the Activity (Mus musculus [13])?
The Activity was “Non-Toxic”.

And the Activity (Mus musculus [14])?
The Activity was “Non-Toxic”.

And the Activity (Mus musculus [15])?
Its Activity is “Non-Toxic”.

And the Activity (Mus musculus [16])?
The Activity was “Non-Toxic”.

And the concentration at 7 h [17]?
The concentration at 7 h was 63.6 µg/mL.

And the concentration at 7 h [18]?
Its concentration at 7 h is 88.8 µg/mL.

What about the concentration at 7 h [19] of the same compound?
The concentration at 7 h was 57.3 µg/mL.

What about the Cmax/dose [20] of the same compound?
The Cmax/dose was 2.8979 µg/mL.

What about the Cmax/dose [21] of the same compound?
The Cmax/dose was 1.4943 µg/mL.

And the AUC(0-inf) [22]?
The AUC(0-inf) was 330 µg·h/mL.

And the AUC/dose [23]?
The AUC/dose was 33000 ng·kg·h/mL/mg.
